“And” between values parts separate entries of the source, which are not always exact repeats. Identical values can stand only once.
Tested on: HEK-293T
Assay: Multiplex assay against HEK293T
Type: toxicity, cell-based
Details: human
How it was run: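 Live cells were stained at seeding with Hoechst33342, BioTracker Green Microtubule Cytoskeleton Dye, MitoTracker Red and Annexin V Alexa Fluor 680, then imaged on a CQ1 microscope at 37°C and 5% CO2 after compound addition. CellPathfinder machine-learning gating split cells into Hoechst high-intensity objects or normal cells. Normal cells were split into healthy, pyknosed or fragmented nuclei, and pyknosed cells into mitotic or apoptotic. Tubulin, mitochondrial-mass and membrane-permeability phenotypes are per cents of healthy-nucleus cells.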

[1] = 12 h, 1 µM, compound concentration 1 uM
[2] = 12 h, 10 µM, compound concentration 10 uM
[3] = 24 h, 1 µM, compound concentration 1 uM
[4] = 24 h, 10 µM, compound concentration 10 uM
[5] = 48 h, 1 µM, compound concentration 1 uM
[6] = 48 h, 10 µM, compound concentration 10 uM

CC(C)(C)c1ccc(CSc2cnn(C(C)(C)C)c(=O)c2Cl)cc1 [PYRIDABEN]
Population Apoptotic (%) [1]: 51% and 28%
Population Fragmented Nuclei (%) [1]: 7% and 6%
Population Healthy Nuclei (%) [1]: 78% and 83%
Population Hoechst High Intensity Objects (%) [1]: 12% and 8%
Population Membrane Permeable-Phenotype (%) [1]: 0%
Population Mitochondria Different-Phenotype (%) [1]: 51% and 63%
Population Mitotic Cells (%) [1]: 48% and 71%
Population Normal (%) [1]: 87% and 91%
Population Pyknosed Nuclei (%) [1]: 14% and 10%
Population Tubulin-Different-Phenotype (%) [1]: 34% and 30%
Total Cell Count [1]: 299 and 306
Population Apoptotic (%) [2]: 56% and 62%
Population Fragmented Nuclei (%) [2]: 6% and 8%
Population Healthy Nuclei (%) [2]: 77% and 74%
Population Hoechst High Intensity Objects (%) [2]: 11% and 17%
Population Membrane Permeable-Phenotype (%) [2]: 0%
Population Mitochondria Different-Phenotype (%) [2]: 75% and 81%
Population Mitotic Cells (%) [2]: 44% and 37%
Population Normal (%) [2]: 88% and 82%
Population Pyknosed Nuclei (%) [2]: 15% and 16%
Population Tubulin-Different-Phenotype (%) [2]: 55% and 38%
Total Cell Count [2]: 359 and 236
Population Apoptotic (%) [3]: 33% and 35%
Population Fragmented Nuclei (%) [3]: 7%
Population Healthy Nuclei (%) [3]: 80% and 83%
Population Hoechst High Intensity Objects (%) [3]: 9% and 8%
Population Membrane Permeable-Phenotype (%) [3]: 0%
Population Mitochondria Different-Phenotype (%) [3]: 37% and 43%
Population Mitotic Cells (%) [3]: 66% and 64%
Population Normal (%) [3]: 90% and 91%
Population Pyknosed Nuclei (%) [3]: 11% and 8%
Population Tubulin-Different-Phenotype (%) [3]: 27% and 22%
Total Cell Count [3]: 373 and 370
Population Apoptotic (%) [4]: 44% and 46%
Population Fragmented Nuclei (%) [4]: 7% and 8%
Population Healthy Nuclei (%) [4]: 79% and 70%
Population Hoechst High Intensity Objects (%) [4]: 10% and 23%
Population Membrane Permeable-Phenotype (%) [4]: 0%
Population Mitochondria Different-Phenotype (%) [4]: 68% and 65%
Population Mitotic Cells (%) [4]: 55% and 53%
Population Normal (%) [4]: 89% and 76%
Population Pyknosed Nuclei (%) [4]: 12% and 21%
Population Tubulin-Different-Phenotype (%) [4]: 52% and 25%
Total Cell Count [4]: 386 and 252
Population Apoptotic (%) [5]: 19% and 30%
Population Fragmented Nuclei (%) [5]: 11% and 9%
Population Healthy Nuclei (%) [5]: 80% and 84%
Population Hoechst High Intensity Objects (%) [5]: 5% and 4%
Population Membrane Permeable-Phenotype (%) [5]: 0%
Population Mitochondria Different-Phenotype (%) [5]: 25% and 21%
Population Mitotic Cells (%) [5]: 80% and 69%
Population Normal (%) [5]: 94% and 95%
Population Pyknosed Nuclei (%) [5]: 7% and 6%
Population Tubulin-Different-Phenotype (%) [5]: 14% and 13%
Total Cell Count [5]: 585 and 522
Population Apoptotic (%) [6]: 48% and 64%
Population Fragmented Nuclei (%) [6]: 8% and 13%
Population Healthy Nuclei (%) [6]: 79% and 71%
Population Hoechst High Intensity Objects (%) [6]: 11% and 14%
Population Membrane Permeable-Phenotype (%) [6]: 0%
Population Mitochondria Different-Phenotype (%) [6]: 59% and 48%
Population Mitotic Cells (%) [6]: 51% and 35%
Population Normal (%) [6]: 88% and 85%
Population Pyknosed Nuclei (%) [6]: 12% and 14%
Population Tubulin-Different-Phenotype (%) [6]: 43% and 28%
Total Cell Count [6]: 424 and 290

O=C(Nc1ccccc1Br)N[C@@H]1CCN(c2ccc(C(F)(F)F)cn2)C1 [SB-705498]
Population Apoptotic (%) [1]: 7.52% and 7.03%
Population Fragmented Nuclei (%) [1]: 0.88% and 1.23%
Population Hoechst High Intensity Objects (%) [1]: 0.29% and 0%
Population Membrane Permeable-Phenotype (%) [1]: 0.99% and 0%
Population Mitochondria Different-Phenotype (%) [1]: 31.53% and 18.75%
Population Mitotic Cells (%) [1]: 92.48% and 92.97%
Population Normal (%) [1]: 99.71% and 100%
Population Pyknosed Nuclei (%) [1]: 39.23% and 79.01%
Total Cell Count [1]: 340 and 162
Population Apoptotic (%) [2]: 12.68% and 20.16%
Population Fragmented Nuclei (%) [2]: 2.69% and 4.05%
Population Hoechst High Intensity Objects (%) [2]: 1.52% and 0%
Population Membrane Permeable-Phenotype (%) [2]: 0.9% and 7.69%
Population Mitochondria Different-Phenotype (%) [2]: 31.53% and 23.08%
Population Mitotic Cells (%) [2]: 87.32% and 79.84%
Population Normal (%) [2]: 98.48% and 100%
Population Pyknosed Nuclei (%) [2]: 54.62% and 87.16%
Population Tubulin-Different-Phenotype (%) [2]: 17.12% and 46.15%
Total Cell Count [2]: 264 and 148
Population Apoptotic (%) [3]: 16.92% and 17.07%
Population Fragmented Nuclei (%) [3]: 1.6% and 1.17%
Population Healthy Nuclei (%) [3]: 75.22% and 26.9%
Population Hoechst High Intensity Objects (%) [3]: 0.18% and 0%
Population Membrane Permeable-Phenotype (%) [3]: 2.37% and 2.17%
Population Mitochondria Different-Phenotype (%) [3]: 11.37% and 2.17%
Population Mitotic Cells (%) [3]: 83.08% and 82.93%
Population Normal (%) [3]: 99.82% and 100%
Population Tubulin-Different-Phenotype (%) [3]: 10.9% and 6.52%
Population Apoptotic (%) [4]: 24.63% and 21.09%
Population Fragmented Nuclei (%) [4]: 1.27% and 4.24%
Population Hoechst High Intensity Objects (%) [4]: 0%
Population Membrane Permeable-Phenotype (%) [4]: 0%
Population Mitochondria Different-Phenotype (%) [4]: 24.71% and 20%
Population Mitotic Cells (%) [4]: 75.37% and 78.91%
Population Normal (%) [4]: 100%
Population Pyknosed Nuclei (%) [4]: 34.01% and 77.58%
Population Tubulin-Different-Phenotype (%) [4]: 37.65% and 16.67%
Total Cell Count [4]: 394 and 165
Population Apoptotic (%) [5]: 9.6% and 17.81%
Population Fragmented Nuclei (%) [5]: 2.88% and 0.56%
Population Healthy Nuclei (%) [5]: 86.22% and 58.66%
Population Hoechst High Intensity Objects (%) [5]: 0%
Population Membrane Permeable-Phenotype (%) [5]: 6.98% and 0.95%
Population Mitochondria Different-Phenotype (%) [5]: 12.34% and 27.62%
Population Mitotic Cells (%) [5]: 90.4% and 82.19%
Population Normal (%) [5]: 100%
Population Fragmented Nuclei (%) [6]: 1.84% and 0.57%
Population Healthy Nuclei (%) [6]: 83.54% and 53.41%
Population Hoechst High Intensity Objects (%) [6]: 0%
Population Membrane Permeable-Phenotype (%) [6]: 4.13% and 5.32%
Population Mitochondria Different-Phenotype (%) [6]: 29.2% and 45.74%
Population Mitotic Cells (%) [6]: 95.28% and 80.25%
Population Normal (%) [6]: 100%

CCCC(CCC)C(=O)O [VALPROIC ACID]
Population Apoptotic (%) [1]: 39% and 28%
Population Fragmented Nuclei (%) [1]: 6% and 5%
Population Healthy Nuclei (%) [1]: 81% and 79%
Population Hoechst High Intensity Objects (%) [1]: 6% and 5%
Population Membrane Permeable-Phenotype (%) [1]: 0%
Population Mitochondria Different-Phenotype (%) [1]: 29% and 46%
Population Mitotic Cells (%) [1]: 60% and 71%
Population Normal (%) [1]: 93% and 94%
Population Pyknosed Nuclei (%) [1]: 12% and 15%
Population Tubulin-Different-Phenotype (%) [1]: 20% and 16%
Total Cell Count [1]: 513 and 367
Population Apoptotic (%) [2]: 34% and 44%
Population Fragmented Nuclei (%) [2]: 6% and 7%
Population Healthy Nuclei (%) [2]: 82% and 81%
Population Hoechst High Intensity Objects (%) [2]: 6%
Population Membrane Permeable-Phenotype (%) [2]: 0%
Population Mitochondria Different-Phenotype (%) [2]: 40% and 49%
Population Mitotic Cells (%) [2]: 66% and 55%
Population Normal (%) [2]: 93%
Population Pyknosed Nuclei (%) [2]: 11%
Population Tubulin-Different-Phenotype (%) [2]: 26% and 20%
Total Cell Count [2]: 455 and 446
Population Apoptotic (%) [3]: 28% and 45%
Population Fragmented Nuclei (%) [3]: 8% and 6%
Population Healthy Nuclei (%) [3]: 78% and 83%
Population Hoechst High Intensity Objects (%) [3]: 4%
Population Membrane Permeable-Phenotype (%) [3]: 1% and 0%
Population Mitochondria Different-Phenotype (%) [3]: 22% and 26%
Population Mitotic Cells (%) [3]: 71% and 54%
Population Normal (%) [3]: 95%
Population Pyknosed Nuclei (%) [3]: 12% and 9%
Population Tubulin-Different-Phenotype (%) [3]: 16% and 10%
Total Cell Count [3]: 663 and 469
Population Apoptotic (%) [4]: 28% and 23%
Population Fragmented Nuclei (%) [4]: 9% and 8%
Population Healthy Nuclei (%) [4]: 81% and 86%
Population Hoechst High Intensity Objects (%) [4]: 4% and 3%
Population Membrane Permeable-Phenotype (%) [4]: 0%
Population Mitochondria Different-Phenotype (%) [4]: 16% and 30%
Population Mitotic Cells (%) [4]: 71% and 76%
Population Normal (%) [4]: 95% and 96%
Population Pyknosed Nuclei (%) [4]: 9% and 5%
Population Tubulin-Different-Phenotype (%) [4]: 15% and 11%
Total Cell Count [4]: 649 and 593
Population Apoptotic (%) [5]: 19% and 36%
Population Fragmented Nuclei (%) [5]: 14% and 10%
Population Healthy Nuclei (%) [5]: 78% and 81%
Population Hoechst High Intensity Objects (%) [5]: 2% and 3%
Population Membrane Permeable-Phenotype (%) [5]: 3% and 1%
Population Mitochondria Different-Phenotype (%) [5]: 11% and 17%
Population Mitotic Cells (%) [5]: 80% and 63%
Population Normal (%) [5]: 97% and 96%
Population Pyknosed Nuclei (%) [5]: 6% and 8%
Population Tubulin-Different-Phenotype (%) [5]: 9% and 10%
Total Cell Count [5]: 1112 and 700
Population Apoptotic (%) [6]: 21% and 27%
Population Fragmented Nuclei (%) [6]: 15% and 13%
Population Healthy Nuclei (%) [6]: 79% and 82%
Population Hoechst High Intensity Objects (%) [6]: 3% and 1%
Population Membrane Permeable-Phenotype (%) [6]: 1% and 2%
Population Mitochondria Different-Phenotype (%) [6]: 11% and 12%
Population Mitotic Cells (%) [6]: 78% and 72%
Population Normal (%) [6]: 96% and 98%
Population Pyknosed Nuclei (%) [6]: 5% and 4%
Population Tubulin-Different-Phenotype (%) [6]: 9% and 6%
Total Cell Count [6]: 1088 and 947

Reference: ChEMBL document CHEMBL5724801, “EUbOPEN Chemogenomics Library - Multiplex” (2024)
